The sample as a whole holds a higher share of hits than the screen did.
Lmaj promast = Leishmania major promastigote growth inhibition, primary screen; 9% of 200,000 active; inhibition, % at 10 µM; AID 1063, 2008; Leishmania major promastigotes, resazurin fluorescence viability; in the data active = inhibition above about 50%;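 note: promastigotes grown with compound for 44 hours at 28 °C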
HSF1 activator = HSF-1 activators, primary screen, NIH3T3-HGL cells, MG132 stress, luminescence, single point | NIH3T3-HGL HSF-1 luciferase reporter, 8 h; 100% = twice DMSO control signal | activation, % at 9 µM | AID 504408, 2011 | 1.7% of 300,000 active;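 active = mean replicate activation of at least 50% with a set share of replicates each reaching 50%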;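 note: 0% = median of the neutral control wells and 100% = twice that signal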
Hsp70 act = Hsp70 transcriptional activators, primary screen, cell-based, HeLa, Hsp70 promoter luciferase, luminescence, 10 µM | activation, % at 10 µM | HeLa Hsp70 promoter luciferase reporter; scaled: vehicle 0, proteasome-inhibitor control 100% | 0.04% of 200,000 active;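 active = activation above the mean across all tested compounds plus 3 SD, cutoff set per campaign, cut at about 5.5% in these data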;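 note: 100% = MG132 at 30 µM as the positive control and 0% = DMSO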
T cruzi repl = inhibitors of intracellular T. cruzi growth, primary screen, luminescence, NIH3T3 host cells; T. cruzi beta-gal in NIH3T3, 90 h; inhibition, % (concentration not given with the values); 1.4% of 300,000 active; AID 1885, 2009;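 active = mean inhibition across valid replicates above about 55%, limit read from the data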;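 note: signal also drops with host cell toxicity which is not excluded here; 0% = plate median of DMSO wells and 100% = zero luminescence signal; higher percent means less beta-gal luminescence so fewer parasites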
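Incubation – ≥90 h infection period, 3 h prior cell attachment · System – NIH/3T3 fibroblasts plus reporter T. cruzi · Doses – compound pinned at 50 nL/well, DMSO · Read-out basis – percent inhibition of parasite-derived β-gal signal · Signal – luminescent β-galactosidase signal after 60 min lysis · Also added – 5000 T. cruzi trypomastigotes/well · Medium – Low-serum DMEM with 2% FBS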
HSF1 inhib = HSF1 inhibitors in luciferase reporter cells, primary screen, cell-based, NIH3T3, luminescence | 0.77% of 300,000 active | NIH3T3-HGL HSE-luciferase, MG132-induced, luminescence 8 h; stronger effect = lower value | activity change, negative = inhibition, % at 7.5 µM (by protocol);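 active = more than half of replicate wells show activity change below -50%, luminescence cut by over half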;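 note: luciferase reports HSF-1 transcriptional activity via heat shock element; 0% = median of DMSO wells and -100% = zero luminescence signal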
Numbers without * were called inactive; u = inconclusive; x = no result given.

SMILES	Lmaj promast	HSF1 activator	Hsp70 act	T cruzi repl	HSF1 inhib
CN(C)S(=O)(=O)c1cccc(-c2nnc(SCC(=O)NCCCCCC(=O)O)n2-c2ccc(F)cc2)c1	1	-12	0	-6	4
CC1(C)CC2CC(C)(CN2S(=O)(=O)c2ccc(C(=O)Nc3ccc(S(=O)(=O)N4CCOCC4)cc3)cc2)C1 (stereo not given)	99*	26	0	55*	4
CCCC(=O)Nc1c2c(nn1-c1ccc([N+](=O)[O-])cc1)CS(=O)(=O)C2	x	-11	x	-3	-1
O=C(NCCN1CCc2ccccc2C1)C1CCN(S(=O)(=O)N2CCC3(CC2)OCCO3)CC1	-6	-13	0	5	-11
CCCC1CCC(c2nc(-c3cccnc3)no2)CC1 (stereo not given)	-4	16	0	-17	2
Cc1c(Cl)cccc1NC(CC(=O)c1ccccc1)C(=O)O (stereo not given)	67*	23	0	-20	7
CC(C)c1ccc(-n2cnn(-c3ncccc3[N+](=O)[O-])c2=O)cc1	-4	54*	0	6	26
COc1ccc(C(=O)/C=C/C(=O)N(Cc2ccccc2)C(C(=O)NC2CCCCC2)c2ccncc2)c(O)c1 (stereo not given)	93*	35	-1	-1	7
O=[N+]([O-])c1cc2c(cc1/C=N/n1cnnc1)OCO2	4	-4	0	5	0
Cn1c(-c2ccc(F)cc2)cnc1NCc1ccccc1	28	-26	0	-3	-14
CN(Cc1ccc(F)cc1)C(=O)CNC(=O)c1ccc2c(c1)OCO2	x	-19	x	-18	1
COc1ccc(OCC(O)CN2CCCCC2)cc1 (stereo not given)	8	-4	0	1	1
CN(C)S(=O)(=O)c1cc(NC(=O)CN2CCNC(=O)C2)ccc1Cl	60*	-18	0	-9	-9
CCc1ccccc1N(CC(=O)N1CCCCCC1)S(C)(=O)=O	x	-2	x	-9	1
CC(C)C(C)NC(=O)COc1ccc(S(=O)(=O)N2CCOCC2)cc1[N+](=O)[O-] (stereo not given)	49	5	0	-4	-3
O=C1/C(=C/c2ccc([N+](=O)[O-])cc2)Oc2cc(O)ccc21	x	73*	x	-8	61
CCC1Nc2ncnc(N3CCN(c4ccccc4)CC3)c2N(Cc2ccc(OC)cc2)C1=O (stereo not given)	x	11	x	30	-2
CC(C)(C)NS(=O)(=O)c1ccc(NC(=O)C(Sc2ccccc2)c2ccccc2)cc1 (stereo not given)	56*	3	0	56*	-1
Cc1cc(C)c(C#N)c(SCc2nnc(-c3ccccc3)o2)n1	25	-88	0	3	-85*
O=C(O)c1ccc(N/N=C/c2cn(Cc3ccc(F)cc3)c3ccccc23)cc1	x	-74	x	-3	-69*
CS(=O)(=O)N(Cc1ccccc1)c1ccc(C(=O)N2CCN(c3cccc(Cl)c3)CC2)cc1	73*	x	0	x	x
COc1ccccc1C(CNC(=O)CSc1ccc2ccccc2c1)N(C)C (stereo not given)	x	-1	x	36	1
Cc1ccc(C(C)C)c(OCc2nn(CC(=O)c3ccc(OC(F)F)cc3)c3[n+]2CCCCC3)c1	99*	11	0	u	-5
CC(Oc1ccc(-n2cnnn2)cc1)C(=O)O (stereo not given)	-4	-1	0	-12	-2
COc1ccccc1C1c2c(C)nn(-c3ccccc3)c2NC(=O)C1NC(=O)c1ccccc1 (stereo not given)	75*	-5	0	1	-2
SMILES	Lmaj promast	HSF1 activator	Hsp70 act	T cruzi repl	HSF1 inhib
CCCCOc1ccc(-c2cn3ccccc3n2)cc1[N+](=O)[O-]	4	63*	0	11	37
O=C(CSc1nc2ccc(Cl)cc2[nH]1)Nc1ccc2c(c1)CCC2	-2	-8	-1	-15	-5
COc1ccc(C(C(=O)NC2CCCC2)N(CCCO)C(=O)c2snc(C(N)=O)c2N)cc1 (stereo not given)	x	-7	x	u	-1
Cc1ccc(NC(=O)CC2SC(=Nc3ccc(O)cc3)NC2=O)cc1 (stereo not given)	5	14	0	-19	3
CC(C)c1ccc(/C=N/n2nnnc2Nc2ccccc2)cc1	-3	55*	0	0	16
CCOC(=O)c1cnc2c(OC)cccc2c1N1CCN(c2ccccn2)CC1	44	-3	0	22	1
Nc1ncnc2c1ncn2[C@@H]1O[C@H](CO)[C@@H](O)[C@@H]1O	x	4	x	-9	2

From PubChem
